# Measurements reported in publication PMC5521815 (ACS chemical biology, 2016).
# “Also recorded” adds a separate entry of the source.
# Experiments:
# E. coli [1] = assay: Radial diffusion assay in the presence of RBCs and/or serum; assay type: cell-based, Escherichia coli; details: RBCs up to 1x10^9 cells/ml, 30 min 37°C; result in words
# Method in brief: (§1)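 Log-phase (TSB) E. coli ATCC 25922 or S. aureus ATCC 25923, 8 × 10^6 CFU in 20 mL underlay agarose with 3 mm wells. Test peptide at 20 μM was preincubated 30 min at 37 °C with washed human O+ RBCs and/or filtered serum at 2–20% of whole blood (1 × 10^8–1 × 10^9 cells/mL). 10 μL per well, 3 h at 37 °C, overlay, overnight; inhibition zones imaged.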
# S. aureus = assay: Radial diffusion assay in the presence of RBCs; assay type: cell-based, Staphylococcus aureus; details: RBCs up to 1x10^9 cells/ml, 30 min 37°C; result in words
# Method in brief: as §1
# human RBC = assay: Hemolysis of human RBCs; assay type: cell-based; details: result in words; for Hemolysis, propensity to lyse human RBCs: 1x10^8 human RBC/ml, 100 μM peptide, 37° C, 1 hour; for Selectivity (antimicrobial activity relative to host cell toxicity): represented by hemolysis at 100 μM peptide
# [2] = test system: Escherichia coli strain ATCC 25922; assay: Broth dilution MIC; assay type: cell-based; details: result in words; for Activity (MIC) in broth dilution against E. coli: absence of RBCs, 5x10^5 CFU/ml, overnight 37°C
# [3] = test system: Staphylococcus aureus strain ATCC 25923; assay: Broth dilution MIC; assay type: cell-based; details: absence of RBCs; 5x10^5 CFU/ml, overnight 37°C; result in words
# [4] = test system: Staphylococcus aureus strain ATCC 25923; details: result in words; cited from earlier work
# [5] = test system: Escherichia coli strain ATCC 25922; details: result in words; cited from earlier work
# E. coli [6] = assay: Number of bound peptides required to kill E. coli; assay type: cell-based, Escherichia coli; details: calculated from sterilization limit and binding curve
# Pseudomonas aeruginosa = details: result in words; cited from earlier work
compound,measurement,setting,value
[H]/N=C(/N)N[C@H]1[C@H](O)[C@@H](O)[C@H](O[C@@H]2O[C@@H](C)[C@](O)(C=O)[C@H]2O[C@@H]2O[C@@H](CO)[C@H](O)[C@@H](O)[C@@H]2NC)[C@@H](N/C(N)=N\[H])[C@@H]1O [streptomycin],Effect of preincubation with RBCs on radial diffusion activity,E. coli [1],not affected significantly
CN[C@H](CC(C)C)C(=O)N[C@H]1C(=O)N[C@@H](CC(N)=O)C(=O)N[C@H]2C(=O)N[C@H]3C(=O)N[C@H](C(=O)N[C@H](C(=O)O)c4cc(O)cc(O)c4-c4cc3ccc4O)[C@H](O)c3ccc(c(Cl)c3)Oc3cc2cc(c3O[C@@H]2O[C@H](CO)[C@@H](O)[C@H](O)[C@H]2O[C@H]2C[C@](C)(N)[C@H](O)[C@H](C)O2)Oc2ccc(cc2Cl)[C@H]1O [vancomycin],Effect of preincubation with RBCs on radial diffusion activity,S. aureus,not affected significantly
GIGKFLHSAKKFGK-AFVGEIMNS [magainin II],"Hemolysis, propensity to lyse human RBCs",human RBC,near zero propensity to lyse dilute human RBCs
same,Selectivity (antimicrobial activity relative to host cell toxicity),human RBC,highly selective
same,Activity (MIC) in broth dilution against E. coli,[2],active only against E. coli
same,Activity (MIC) in broth dilution against S. aureus,[3],active only against E. coli
GIGKFLKKAKK-FGKAFVKILKK-NH2 [MSI-78],Selectivity (antimicrobial activity relative to host cell toxicity),human RBC,moderately high selectivity
ILPWKWPWWPWRR-NH2 [indolicidin],Selectivity (antimicrobial activity relative to host cell toxicity),human RBC,poor selectivity; also recorded: very poor selectivity
KWKLFKKIEKVGQN-IRDGIIKAGPAVAVVGQATQIAK [cecropin A],"Hemolysis, propensity to lyse human RBCs",human RBC,near zero propensity to lyse dilute human RBCs
same,Selectivity (antimicrobial activity relative to host cell toxicity),human RBC,highly selective; also recorded: most selective in our set
same,Activity (MIC) in broth dilution against E. coli,[2],highly active
same,Activity (MIC) in broth dilution against S. aureus,[3],not against S. aureus
LLGDFFRKSKEKIGKEFKRIVQRIKDFLRNLVPRTES [LL-37],Activity in sterilization assay against S. aureus (known),[4],undetectable against S. aureus
same,Activity in sterilization assay against E. coli (known),[5],poor against E. coli
RRGWALRLVLAY-NH2 [ARVA-L],Selectivity (antimicrobial activity relative to host cell toxicity),human RBC,fair selectivity
same,Host cell effect on MIC without preincubation with host cells,"[2]; compared with preincubation, organism not stated",much smaller
RRGWALRLVLAY-NH2 [ARVA],Bound peptides per bacterial cell required for sterilization (no surviving CFUs),E. coli [6],> 1x10^8 peptides per bacterial cell
RRWVRRVRRWVRRVVR-VVRRWVRR [WLBU2],Activity in whole blood against Pseudomonas aeruginosa,Pseudomonas aeruginosa,retained activity in whole blood
melittin,"Hemolysis, propensity to lyse human RBCs",human RBC,highly hemolytic
same,Selectivity (antimicrobial activity relative to host cell toxicity),human RBC,completely non-selective; also recorded: least selective peptide by far
same,Selectivity (antimicrobial activity relative to host cell toxicity),human RBC; listed as Melittin,entirely non-selective
